# Experimental data published in ChEMBL document CHEMBL1240366, “Blockade of X4-tropic HIV-1 cellular entry by GSK812397, a potent noncompetitive CXCR4 receptor antagonist” (Antimicrob Agents Chemother, 2010).
# Calls of active or inactive are those of the source. The calls are words filed in the database; no cut-off is given here.
# Tests used:
# [1] = test system: Human immunodeficiency virus 1; assay: Antiviral activity against HIV1 isolate 05-121785 assessed as inhibition of viral replication after 7 days by scintillation counting; assay type: functional, organism-based; details: Human immunodeficiency virus 1, isolate 05-121785, 168 h
# [2] = test system: Human immunodeficiency virus 1; assay: Antiviral activity against HIV1 isolate 05-121788 assessed as inhibition of viral replication after 7 days by scintillation counting; assay type: functional, organism-based; details: Human immunodeficiency virus 1, isolate 05-121788, 168 h
# [3] = test system: Human immunodeficiency virus 1; assay: Antiviral activity against HIV1 isolate 05-121789 assessed as inhibition of viral replication after 7 days by scintillation counting; assay type: functional, organism-based; details: Human immunodeficiency virus 1, isolate 05-121789, 168 h
# Cytochrome P450 2D6 = Cytochrome P450 2D6 (Homo sapiens, UniProt P10635); assay: Inhibition of CYP2D6 up to 30 uM; assay type: ADME
# Cytochrome P450 2D6, sequence (P10635 whole entry): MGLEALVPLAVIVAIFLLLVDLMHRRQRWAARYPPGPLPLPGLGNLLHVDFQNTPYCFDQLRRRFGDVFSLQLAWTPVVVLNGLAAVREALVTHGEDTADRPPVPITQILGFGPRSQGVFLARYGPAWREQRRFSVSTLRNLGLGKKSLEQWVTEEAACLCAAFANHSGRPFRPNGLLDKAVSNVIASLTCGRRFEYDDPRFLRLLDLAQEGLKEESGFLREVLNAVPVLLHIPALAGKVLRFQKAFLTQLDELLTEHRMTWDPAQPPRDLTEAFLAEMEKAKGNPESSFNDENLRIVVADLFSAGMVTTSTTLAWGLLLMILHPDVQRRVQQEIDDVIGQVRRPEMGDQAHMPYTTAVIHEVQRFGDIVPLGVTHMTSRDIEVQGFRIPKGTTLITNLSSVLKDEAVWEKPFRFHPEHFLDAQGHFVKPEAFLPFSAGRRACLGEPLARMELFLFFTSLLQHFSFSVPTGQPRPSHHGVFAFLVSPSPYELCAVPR
# [4] = Clearance in monkey at 1 mg/kg, iv administered as single dose after 24 hrs by liquid chromatography-mass spectroscopy; assay type: ADME, organism-based, Macaca mulatta; design: dose 1 mg/kg, route intravenous; details: rhesus monkey, in vivo
# Method in brief: (§1)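 Single intravenous dose of 1 mg/kg. Plasma was sampled at serial times over 24 h and measured by LC-MS/MS. Clearance was derived by pharmacokinetic analysis.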
# [5] = Oral bioavailability in rat at 3 mg/kg administered as single dose after 24 hrs by liquid chromatography-mass spectroscopy; assay type: ADME, organism-based; details: in vivo
# [6] = test system: Human immunodeficiency virus 1; assay: Antiviral activity against HIV1 isolate 05-121794 assessed as inhibition of viral replication after 7 days by scintillation counting; assay type: functional, organism-based; details: Human immunodeficiency virus 1, isolate 05-121794, 168 h
# [7] = Oral bioavailability in monkey at 3 mg/kg administered as single dose after 24 hrs by liquid chromatography-mass spectroscopy; assay type: ADME, organism-based, Macaca mulatta; details: rhesus monkey, in vivo
# [8] = biological target: C-X-C chemokine receptor type 4 (Homo sapiens) (UniProt P61073); assay: Inhibition of CXCR4-mediated chemotaxis in SDF1-stimulated human U937 cells treated 15 mins before SDF1 challenge measured after 2 hrs by luminescence assay relative to control; assay type: cell-based; details: U-937
# C-X-C chemokine receptor type 4 (Homo sapiens), sequence (P61073 whole entry): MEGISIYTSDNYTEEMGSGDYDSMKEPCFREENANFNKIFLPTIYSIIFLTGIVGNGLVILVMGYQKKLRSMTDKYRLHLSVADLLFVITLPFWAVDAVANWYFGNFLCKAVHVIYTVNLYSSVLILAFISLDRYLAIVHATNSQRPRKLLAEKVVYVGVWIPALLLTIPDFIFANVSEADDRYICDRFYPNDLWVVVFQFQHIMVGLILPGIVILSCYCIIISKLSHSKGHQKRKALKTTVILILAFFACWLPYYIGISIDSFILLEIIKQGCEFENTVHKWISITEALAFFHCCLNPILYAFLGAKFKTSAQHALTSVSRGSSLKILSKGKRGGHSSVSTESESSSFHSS
# Method in brief: (§2)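 U937 cells (endogenous CXCR4) in RPMI with 2% FCS and 10 mM HEPES, 5 × 10^6 cells/ml, preincubated 15 min with compound, then placed above a 5.0 μm filter. The lower chamber held the same compound concentration plus SDF-1. Migration ran 2 h. Migrated cells were quantified by ATP luminescence. Viability was checked under identical conditions. For mode of action, SDF-1 concentration-response curves were run at increasing compound concentrations.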
# [9] = test system: Human immunodeficiency virus 1; assay: Antiviral activity against HIV1 isolate 05-121779 assessed as inhibition of viral replication after 7 days by scintillation counting; assay type: functional, organism-based; details: Human immunodeficiency virus 1, isolate 05-121779, 168 h
# [10] = biological target: C-X-C chemokine receptor type 4 (Homo sapiens) (UniProt P61073); assay: Agonist activity at human CXCR4 expressed in HEK293 cells assessed as effect intracellular calcium level after 1 hr by FLIPR assay; assay type: functional, cell-based
# [11] = test system: Human immunodeficiency virus 1; assay: Antiviral activity against HIV1 isolate 05-121774 assessed as inhibition of viral replication after 7 days by scintillation counting; assay type: functional, organism-based; details: Human immunodeficiency virus 1, isolate 05-121774, 168 h
# [12] = test system: Human immunodeficiency virus 1; assay: Antiviral activity against HIV1 isolate 05-121799 assessed as inhibition of viral replication after 7 days by scintillation counting; assay type: functional, organism-based; details: Human immunodeficiency virus 1, isolate 05-121799, 168 h
# [13] = biological target: C-X-C chemokine receptor type 4 (Homo sapiens) (UniProt P61073); assay: Inhibition of CXCR4-mediated chemotaxis in SDF1-stimulated human U937 cells treated 15 mins before SDF1 challenge measured after 2 hrs by luminescence assay; assay type: cell-based; details: U-937; method in brief: as §2
# Cytochrome P450 2C19 = Cytochrome P450 2C19 (Homo sapiens, UniProt P33261); assay: Inhibition of CYP2C19 up to 30 uM; assay type: ADME
# Cytochrome P450 2C19, sequence (P33261 whole entry): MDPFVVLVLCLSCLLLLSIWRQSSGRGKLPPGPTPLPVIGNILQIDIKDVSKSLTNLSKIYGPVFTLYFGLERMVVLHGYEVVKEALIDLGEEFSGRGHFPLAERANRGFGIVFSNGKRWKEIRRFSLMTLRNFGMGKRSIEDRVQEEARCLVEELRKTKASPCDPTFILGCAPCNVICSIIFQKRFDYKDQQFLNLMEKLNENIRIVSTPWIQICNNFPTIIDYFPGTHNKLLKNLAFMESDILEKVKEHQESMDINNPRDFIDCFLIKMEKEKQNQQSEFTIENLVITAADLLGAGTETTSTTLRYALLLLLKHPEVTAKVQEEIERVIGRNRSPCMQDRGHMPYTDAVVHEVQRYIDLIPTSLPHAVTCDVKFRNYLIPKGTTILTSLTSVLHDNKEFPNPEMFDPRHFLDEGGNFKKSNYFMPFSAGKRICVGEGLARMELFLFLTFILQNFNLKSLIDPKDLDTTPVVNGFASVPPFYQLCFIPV
# [14] = Volume of distribution at steady state in monkey at 1 mg/kg, iv administered as single dose after 24 hrs by liquid chromatography-mass spectroscopy; assay type: ADME, organism-based, Macaca mulatta; design: dose 1 mg/kg, route intravenous; details: rhesus monkey, in vivo, read-out: Vdss
# [15] = test system: Human immunodeficiency virus 1; assay: Antiviral activity against HIV1 isolate 05-121796 assessed as inhibition of viral replication after 7 days by scintillation counting; assay type: functional, organism-based; details: Human immunodeficiency virus 1, isolate 05-121796, 168 h
# [16] = Clearance in rat at 1 mg/kg, iv administered as single dose after 24 hrs by liquid chromatography-mass spectroscopy; assay type: ADME, organism-based; design: dose 1 mg/kg, route intravenous; details: in vivo; method in brief: as §1
# [17] = test system: Human immunodeficiency virus 1; assay: Antiviral activity against HIV1 3B infected in human HOS cells after 72 hrs by luminescence assay in presence of 1 mg/ml alpha-acid glycoprotein; assay type: functional, organism-based; details: Human immunodeficiency virus 1, 3B
# [18] = test system: Human immunodeficiency virus 1; assay: Antiviral activity against HIV1 isolate 05-121775 assessed as inhibition of viral replication after 7 days by scintillation counting; assay type: functional, organism-based; details: Human immunodeficiency virus 1, isolate 05-121775, 168 h
# [19] = test system: Human immunodeficiency virus 1; assay: Antiviral activity against HIV1 isolate 05-121776 assessed as inhibition of viral replication after 7 days by scintillation counting; assay type: functional, organism-based; details: Human immunodeficiency virus 1, isolate 05-121776, 168 h
# [20] = biological target: C-X-C chemokine receptor type 4 (Homo sapiens) (UniProt P61073); assay: Noncompetitive antagonist activity at human CXCR4 expressed in HEK293 cells assessed as inhibition of SDF1-induced increase in intracellular calcium level treated 15 mins before agonist challenge measured after 1 hr by FLIPR assay; assay type: functional, cell-based
# [21] = test system: Human immunodeficiency virus 1; assay: Antiviral activity against HIV1 JRCSF assessed as inhibition of viral replication by cell-based assay; assay type: functional; details: JRCSF ISOLATE
# HOS = assay: Cytotoxicity against human HOS cells infected with HIV1 3B after 72 hrs by celltiter glow assay; assay type: cell-based
# [22] = Half life in monkey at 3 mg/kg, po administered as single dose by liquid chromatography-mass spectroscopy; assay type: ADME, organism-based, Macaca mulatta; design: dose 3 mg/kg, route oral; details: rhesus monkey, in vivo
# Method in brief: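 Single oral dose of 3 mg/kg. Plasma was sampled at serial times over 24 h and measured by LC-MS/MS. Half-life was derived by pharmacokinetic analysis.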
# Cavia porcellus = species: Cavia porcellus; assay: Inhibition of guinea pig ileum ACE at 30 uM; assay type: tissue-based
# Method in brief: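 Isolated guinea pig ileum preparation; ACE inhibition measured as maximal inhibition at 30 μM.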
# PBMC = assay: Cytotoxicity against human PBMC infected with HIV1 3B after 96 hrs by celltiter glow assay
# [23] = Volume of distribution at steady state in dog at 1 mg/kg, iv administered as single dose after 24 hrs by liquid chromatography-mass spectroscopy; assay type: ADME, organism-based, Canis lupus familiaris; design: dose 1 mg/kg, route intravenous; details: in vivo, read-out: Vdss
# [24] = test system: Human immunodeficiency virus 1; assay: Antiviral activity against HIV1 isolate 05-121772 assessed as inhibition of viral replication after 7 days by scintillation counting; assay type: functional, organism-based; details: Human immunodeficiency virus 1, isolate 05-121772, 168 h
# [25] = test system: Human immunodeficiency virus 1; assay: Antiviral activity against HIV1 isolate 05-121783 assessed as inhibition of viral replication after 7 days by scintillation counting; assay type: functional, organism-based; details: Human immunodeficiency virus 1, isolate 05-121783, 168 h
# [26] = test system: Human immunodeficiency virus 1; assay: Antiviral activity against HIV1 isolate 05-121773 assessed as inhibition of viral replication after 7 days by scintillation counting; assay type: functional, organism-based; details: Human immunodeficiency virus 1, isolate 05-121773, 168 h
# [27] = test system: Human immunodeficiency virus 1; assay: Antiviral activity against HIV1 isolate 05-121790 assessed as inhibition of viral replication after 7 days by scintillation counting; assay type: functional, organism-based; details: Human immunodeficiency virus 1, isolate 05-121790, 168 h
# [28] = Volume of distribution at steady state in rat at 1 mg/kg, iv administered as single dose after 24 hrs by liquid chromatography-mass spectroscopy; assay type: ADME, organism-based; design: dose 1 mg/kg, route intravenous; details: in vivo, read-out: Vdss
# [29] = test system: Human immunodeficiency virus 1; assay: Antiviral activity against HIV1 isolate 05-121787 assessed as inhibition of viral replication after 7 days by scintillation counting; assay type: functional, organism-based; details: Human immunodeficiency virus 1, isolate 05-121787, 168 h
smiles,measurement,setting,value
CN1CCN(c2cccc3nc(CN(C)[C@H]4CCCc5cccnc54)c(CO)n23)CC1,IC50,[1],1 nM
same,IC50,[2],1 nM
same,IC50,[3],1 nM
same,inhibition (INH),Cytochrome P450 2D6,Not Active
same,clearance,[4],5.8 mL/min/kg
same,bioavailability,[5],21%
same,IC50,[6],1 nM
same,bioavailability,[7],17%
same,inhibition,[8],109%
same,IC50,[9],1 nM
same,Activity,[10],inactive
same,IC50,[11],1 nM
same,IC50,[12],1 nM
same,inhibition,[13],Dose-dependent effect
same,inhibition (INH),Cytochrome P450 2C19,Not Active
same,Vd,[14],5.9 L/kg
same,IC50,[15],1 nM
same,clearance,[16],4.5 mL/min/kg
same,IC50,[17],2.87 nM
same,IC50,[18],1 nM
same,IC50,[19],1 nM
same,Activity,[20],Active
same,inhibition,[21],inactive
same,IC50,HOS,> 1000 nM
same,half-life,[22],> 12 h
same,inhibition,Cavia porcellus,26%
same,IC50,PBMC,> 1000 nM
same,Vd,[23],5.3 L/kg
same,IC50,[24],1 nM
same,IC50,[25],1 nM
same,IC50,[26],1 nM
same,IC50,[27],1 nM
same,Vd,[28],2.1 L/kg
same,IC50,[29],1 nM
